# Experimental data pooled from the literature.
# Compare with care: the assays were run in different laboratories.
# SCN1A: Sodium channel protein type 1 subunit alpha (SCN1A, Homo sapiens, UniProt P35498)
# CDK5 with p35: Cyclin-dependent kinase 5, with p35 (CDK5, Homo sapiens, UniProt Q00535)
Compound,target,test,system,conditions,measurement,result
CCCN1C[C@H](CSC)C[C@@H]2c3cccc4[nH]cc(c34)C[C@H]21,SCN1A,"ion current, inhibitor, patch clamp",,30 µM,inhibition,89.1%
C[C@@H]1CC2=C(CN1Cc1cccc(C#N)c1)C(=O)N(Cc1ccc(Br)cc1)C1=NCCN12,"ATP-dependent Clp protease proteolytic subunit, mitochondrial (CLPP, Homo sapiens, UniProt Q16740)","thermal stability, DSF",,670 µM,ΔTm,17.7 °C
CNC[C@H](O)c1cccc(O)c1,"Alpha-1A adrenergic receptor (ADRA1A, Homo sapiens, UniProt P35348)","calcium signal, agonist",COS-7,,Emax,~80%
Cn1c(=O)c2[nH]cnc2n(C)c1=O,SCN1A,"ion current, inhibitor, patch clamp",,3 µM,inhibition,0.195%
Cc1cc([C@@H](C)Nc2ccccc2C(=O)O)c2nc(N3CCC(F)(F)CC3)c(C#N)c(=O)n2c1,"Focal adhesion kinase 1 (PTK2, Homo sapiens, UniProt Q05397)","binding, competition with immobilised ligand",,10 µM,remaining binding,100%
C=CC(=O)N1CCC(COCC(=O)N2CCN(c3nc(-c4cnc(N)nc4C(F)F)nc(N4CCOC[C@@H]4C)n3)CC2)CC1,"Mitotic checkpoint serine/threonine-protein kinase BUB1 (BUB1, Homo sapiens, UniProt O43683)","binding, competition with immobilised ligand",,1 µM,remaining binding,93%
CC12CC3CC(C)(C1)CC(N)(C3)C2,SCN1A,"ion current, inhibitor, patch clamp",,3 µM,inhibition,0.782%
C[C@H]1O[C@H](O[C@H]2[C@H](O)[C@@H](O)[C@@H](O[C@H]3[C@H](O)[C@@H](O)C(O)O[C@@H]3CO)O[C@@H]2CO)[C@H](O)[C@@H](O)[C@@H]1N[C@H]1C=C(CO)[C@@H](O)[C@H](O)[C@H]1O (stereo partly drawn),"Alpha-glucosidase MAL12 (MAL12, Saccharomyces cerevisiae S288c, UniProt P53341)","enzyme activity, inhibitor, absorbance",,2000 µg/mL,inhibition,91.2%
CC(=O)c1c(C)c2cnc(Nc3ccc(N4CCNCC4)cn3)nc2n(C2CCCC2)c1=O,CDK5 with p35,"enzyme activity, inhibitor, ADP detection",,1 µM,activity vs control,103%
Cc1nnc(SCC2=C(C(=O)O)N3C(=O)[C@@H](NC(=O)Cn4cnnn4)[C@H]3SC2)s1,SCN1A,"ion current, inhibitor, patch clamp",,10 µM,inhibition,4.84%
COc1cc(-c2cncc3c2CN(C)Cc2cc(N4CCNCC4)ccc2-3)cc(OC)c1OC,"Cyclin-dependent kinase 5, with p25 (CDK5, Homo sapiens, UniProt Q00535)","enzyme activity, inhibitor",,1 µM,remaining activity,109%
CNc1ncc2c(/C=C/C(=O)N3CCC(OC)CC3)nn(Cc3cccc(C(F)(F)F)c3)c2n1,CDK5 with p35,"enzyme activity, inhibitor, radiometric",,1 µM,remaining activity,89%
